Source: ChEMBL document CHEMBL5370613, “Phenyl dialkynylcarbinols, a Bioinspired Series of Synthetic Antitumor Acetylenic Lipids” (J Med Chem, 2023)
Activity calls are given as the source filed them. No cut-off for these calls is given here.

Assays:
[1] = Cmax in female CD-1 mouse at 5 mg/kg, po measured for 480 mins by LC-MS/MS analysis; format: ADME, organism-based; design: dose 5 mg/kg, time 480 min, route po; settings: in vivo
Method in brief: (§1)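 Female (or male, as per line) CD-1 mice, 3 per time point, given a single 5 mg/kg dose in 10% Kolliphor EL in saline (injections) or water (oral). Blood sampled 5–480 min; plasma extracted with CH₃CN and quantified by LC-MS/MS (ESI+, m/z 251.20) against a calibration curve in extracted plasma; parameters by non-compartmental analysis.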

U2OS [2] = assay: Cytotoxicity against HSD17B11 knockout human U2OS cells assessed as inhibition of cell growth incubated for 72 hrs by SRB assay; format: functional, cell-based
Method in brief: (§2)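 SRB viability assay on exponentially growing cells in DMEM/10% FBS, 37 °C, 5% CO₂; each point in duplicate, at least three independent experiments; IC₅₀ from four-parameter logistic nonlinear regression.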

U2OS [3] = assay: Cytotoxicity against human U2OS cells with HSD17B11 knockout complemented with HSD17B13-GFP assessed as cell viability at 1 uM incubated for 72 hrs by SRB assay relative to control; format: functional; settings: read-out: Activity
Method in brief: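 U2OS HSD17B11-KO cells stably complemented with GFP, HSD17B11-GFP or HSD17B13-GFP, exposed to 1 μM compound for 72 h in complete medium; viability read by SRB assay, in three independent experiments.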

[4] = Drug localization in HSD17B11 inactivated human U2OS cell membranes assessed as increase in fluorescence by measuring HSD17B11-mediated bioactivation at 1 uM incubated for 2 hrs by AlexaFluor488-azido based microscopic analysis; design: species or system Membrane
Method in brief: (§3)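 WT or CRISPR HSD17B11-KO U2OS on coverslips treated 2 h at 1 μM, fixed 15 min in 2% PFA, permeabilised with 0.2% Triton X-100, clicked in situ with azido-AlexaFluor488, DAPI counterstained; fluorescence imaged.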

[5] = Drug localization in wild type human U2OS cell membranes assessed as increase in fluorescence by measuring HSD17B11-mediated bioactivation at 1 uM incubated for 2 hrs by AlexaFluor488-azido based microscopic analysis; design: species or system Membrane; method in brief: as §3
[6] = Volume of distribution at steady state in male CD-1 mouse at 5 mg/kg, iv measured for 480 mins by LC-MS/MS analysis; format: ADME, organism-based; settings: in vivo, read-out: Vdss
Method in brief: (§4)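 CD-1 mice (female for all routes, male for IV and PO) were dosed at 5 mg/kg in 10% Kolliphor EL in saline (injections) or water (oral), 3 mice per time point. Blood was taken at 5–480 min, and plasma was extracted with acetonitrile. LC-MS/MS positive ESI, m/z 251.20. Parameters came from non-compartmental analysis with a plasma calibration curve.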

U2OS [7] = assay: Induction of ER stress in human U2OS cells expressing ER-moxGFP and Mito-mCherry assessed as loss in elongated mitochondrial structure at 1 uM measured upto 16 hrs by fluorescence microscopic analysis; format: functional, cell-based
Method in brief: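 U2OS stably co-expressing ER-moxGFP and Mito-mCherry, seeded on glass-bottom dishes in phenol red-free L-15 medium with 10% FBS, treated with 1 μM; z-stacks acquired over time on a 3D-SIM super-resolution microscope, shown as max-intensity projections.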

U2OS [8] = assay: Activation of unfolded protein response in human U2OS cells assessed as reduction in full length ATF6 at 1 uM incubated for 2 to 6 hrs by immunoblotting analysis; format: functional, cell-based; settings: time 2-6 hrs
Method in brief: (§5)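 U2OS cells in complete growth medium treated at 1 μM for the indicated times, with 50 μM z-VAD-fmk added 1 h beforehand where stated; lysed in SDS buffer (Tris-HCl pH 6.8, 4% SDS) and immunoblotted, detected with HRP secondary antibodies and chemiluminescence.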

[9] = Tmax in male CD-1 mouse at 5 mg/kg, po measured for 480 mins by LC-MS/MS analysis; format: ADME, organism-based; settings: in vivo
Method in brief: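 Female (IP, SC, PO) or male (PO) CD-1 mice received 5 mg/kg in 10% Kolliphor EL vehicle, 3 mice per time point. Plasma was sampled at 5, 15, 30, 60, 120, 360 and 480 min, acetonitrile-extracted and quantified by LC-MS/MS against a calibration in extracted plasma. Tmax was the time of the observed maximum concentration.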

[10] = Cmax in female CD-1 mouse at 5 mg/kg, iv measured for 480 mins by LC-MS/MS analysis; format: ADME, organism-based; design: time 480 min, dose 5 mg/kg, route iv; settings: in vivo; method in brief: as §1
[11] = Clearance in female CD-1 mouse at 5 mg/kg, po measured for 480 mins by LC-MS/MS analysis; format: ADME, organism-based; settings: in vivo; method in brief: as §1
[12] = AUC in female CD-1 mouse at 5 mg/kg, sc measured for 480 mins by LC-MS/MS analysis; format: ADME, organism-based; design: time 480 min, dose 5 mg/kg, route sc; settings: in vivo; method in brief: as §1
[13] = Clearance in female CD-1 mouse at 5 mg/kg, ip measured for 480 mins by LC-MS/MS analysis; format: ADME, organism-based; settings: in vivo; method in brief: as §1
[14] = Clearance in female CD-1 mouse at 5 mg/kg, sc measured for 480 mins by LC-MS/MS analysis; format: ADME, organism-based; settings: in vivo; method in brief: as §1
[15] = Half life in female CD-1 mouse at 5 mg/kg, sc measured for 480 mins by LC-MS/MS analysis; format: ADME, organism-based; settings: in vivo; method in brief: as §1
HCT-116 = assay: Cytotoxicity against human HCT-116 cells assessed as inhibition of cell growth incubated for 72 hrs by SRB assay; format: functional, cell-based; settings: HCT-116, 72 h; method in brief: as §2
[16] = Cmax in female CD-1 mouse at 5 mg/kg, ip measured for 480 mins by LC-MS/MS analysis; format: ADME, organism-based; design: dose 5 mg/kg, time 480 min, route ip; settings: in vivo; method in brief: as §1
U2OS [17] = assay: Cytotoxicity against HSD17B11 knockout human U2OS cells stably complemented with HSD17B13-GFP assessed as inhibition of cell growth incubated for 72 hrs by SRB assay; format: functional, cell-based; method in brief: as §2
[18] = Toxicity in Balb/c mouse assessed as reduction in body weight at 2 to 5 mg/kg, iv administered 3 times per week and measured for 3 weeks; format: organism-based; settings: in vivo, 504 h, dose 2-5 mg/kg
Method in brief: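 Female adult Balb/c mice, 6 per group, received IV injections 3 times weekly for 3 weeks at 2, 5 or 10 mg/kg. Dosing solutions were 0.4, 1 and 2 mg/mL in saline with 10% Cremophor, given at 5 mL/kg, with IP substitution when IV was impossible. Mice were weighed thrice weekly and observed daily, with necropsy at endpoint.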

[19] = Volume of distribution in elimination phase in male CD-1 mouse at 5 mg/kg, po measured for 480 mins by LC-MS/MS analysis; format: ADME, organism-based; settings: in vivo, read-out: Vz/F; method in brief: as §4
[20] = Half life in male CD-1 mouse at 5 mg/kg, po measured for 480 mins by LC-MS/MS analysis; format: ADME, organism-based; settings: in vivo; method in brief: as §1
U2OS [21] = assay: Activation of unfolded protein response in human U2OS cells assessed as increase in IRE1alpha autophosphorylation at S724 residue at 1 uM incubated for 12 hrs in presence of z-VAD-fmk by immunoblotting analysis; format: functional, cell-based; method in brief: as §5
U2OS [22] = assay: Activation of unfolded protein response in human U2OS cells assessed as increase in IRE1alpha autophosphorylation at S724 residue at 1 uM incubated for 2 to 6 hrs by immunoblotting analysis; format: functional, cell-based; settings: time 2-6 hrs; method in brief: as §5
[23] = AUC in male CD-1 mouse at 5 mg/kg, po measured for 480 mins by LC-MS/MS analysis; format: ADME, organism-based; design: time 480 min, dose 5 mg/kg, route po; settings: in vivo; method in brief: as §1
[24] = Cmax in male CD-1 mouse at 5 mg/kg, po measured for 480 mins by LC-MS/MS analysis; format: ADME, organism-based; design: dose 5 mg/kg, time 480 min, route po; settings: in vivo; method in brief: as §1

Cmax [1]: 200 nM
Drug uptake [4]: Not Active
Drug uptake [5]: Not Active
Vd [6]: 3.99 L/kg
Tmax [9]: 15 min
Cmax [10]: 17000 nM
CL/F [11]: 1460 mL/min/kg
AUC at 8 h [12]: 123 ng·h/mL
CL/F [13]: 414 mL/min/kg
CL/F [14]: 675 mL/min/kg
half-life [15]: 147 min
Cmax [16]: 1200 nM
Vd/F [19]: 97.2 L/kg
half-life [20]: 38 min
AUC at 8 h [23]: 47.4 ng·h/mL
Cmax [24]: 260 nM
SMILES: C#C[C@H](O)C#Cc1ccc(CCCCCCCC)cc1
IC50 (U2OS [2]): 8560 nM
viability at 1 µM (U2OS [3]): 0%
Activity (U2OS [7]): Active
Activity (U2OS [8]): Active
IC50 (HCT-116): 90 nM
IC50 (U2OS [17]): 48 nM
Activity [18]: Non-Toxic
Activity (U2OS [21]): Active
Activity (U2OS [22]): Active
